# Columns and labels:
# Format in all cases: functional
# [1] = tested on: Staphylococcus aureus; assay: Antibacterial activity against methicillin-susceptible Staphylococcus aureus clinical isolate by broth microdilution method
# Method in brief: (§1)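 MICs by CLSI broth microdilution in frozen trays pre-loaded with serial dilutions of each agent. Quality-control strains run in parallel: E. faecalis ATCC 29212 and ATCC 51299, S. aureus ATCC 29213, S. pneumoniae ATCC 49619. Comparator susceptibility categories follow CLSI breakpoints. Methicillin resistance in staphylococci assigned from the oxacillin MIC.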
# [2] = tested on: Staphylococcus aureus; assay: Antibacterial activity against methicillin-resistant Staphylococcus aureus clinical isolate by broth microdilution method; method in brief: as §1
# [3] = tested on: Staphylococcus capitis; assay: Antibacterial activity against methicillin-susceptible coagulase-negative Staphylococcus capitis clinical isolate by broth microdilution method; method in brief: as §1
# [4] = tested on: Staphylococcus cohnii; assay: Antibacterial activity against methicillin-susceptible coagulase-negative Staphylococcus cohnii clinical isolate by broth microdilution method; method in brief: as §1
# [5] = tested on: Staphylococcus epidermidis; assay: Antibacterial activity against methicillin-susceptible coagulase-negative Staphylococcus epidermidis clinical isolate by broth microdilution method; method in brief: as §1
# [6] = tested on: Staphylococcus haemolyticus; assay: Antibacterial activity against methicillin-susceptible coagulase-negative Staphylococcus haemolyticus clinical isolate by broth microdilution method; method in brief: as §1
# [7] = tested on: Staphylococcus saprophyticus; assay: Antibacterial activity against methicillin-susceptible coagulase-negative Staphylococcus saprophyticus clinical isolate by broth microdilution method; method in brief: as §1
# [8] = tested on: Mammaliicoccus sciuri; assay: Antibacterial activity against methicillin-susceptible coagulase-negative Staphylococcus sciuri clinical isolate by broth microdilution method; method in brief: as §1
# [9] = tested on: Staphylococcus simulans; assay: Antibacterial activity against methicillin-susceptible coagulase-negative Staphylococcus simulans clinical isolate by broth microdilution method; method in brief: as §1
# [10] = tested on: Staphylococcus warneri; assay: Antibacterial activity against methicillin-susceptible coagulase-negative Staphylococcus warneri clinical isolate by broth microdilution method; method in brief: as §1
# [11] = tested on: Staphylococcus xylosus; assay: Antibacterial activity against methicillin-susceptible coagulase-negative Staphylococcus xylosus clinical isolate by broth microdilution method; method in brief: as §1
# [12] = tested on: Staphylococcus capitis; assay: Antibacterial activity against methicillin-resistant coagulase-negative Staphylococcus capitis clinical isolate by broth microdilution method; method in brief: as §1
# [13] = tested on: Staphylococcus haemolyticus; assay: Antibacterial activity against methicillin-resistant coagulase-negative Staphylococcus haemolyticus clinical isolate by broth microdilution method; method in brief: as §1
# [14] = tested on: Staphylococcus saprophyticus; assay: Antibacterial activity against methicillin-resistant coagulase-negative Staphylococcus saprophyticus clinical isolate by broth microdilution method; method in brief: as §1
# [15] = tested on: Staphylococcus simulans; assay: Antibacterial activity against methicillin-resistant coagulase-negative Staphylococcus simulans clinical isolate by broth microdilution method; method in brief: as §1
# [16] = tested on: Staphylococcus warneri; assay: Antibacterial activity against methicillin-resistant coagulase-negative Staphylococcus warneri clinical isolate by broth microdilution method; method in brief: as §1
# [17] = tested on: Enterococcus faecalis; assay: Antibacterial activity against vancomycin-susceptible Enterococcus faecalis clinical isolate by broth microdilution method; method in brief: as §1
# [18] = tested on: Enterococcus faecalis; assay: Antibacterial activity against vancomycin-resistant and teichoplanin-susceptible Enterococcus faecalis clinical isolate by broth microdilution method; method in brief: as §1
# [19] = tested on: Enterococcus faecium; assay: Antibacterial activity against vancomycin-susceptible Enterococcus faecium clinical isolate by broth microdilution method
# Method in brief: (§2)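 MIC by CLSI broth microdilution in frozen microtiter trays holding serial dilutions of each agent, prepared from standard laboratory powders. E. faecalis ATCC 29212 and ATCC 51299, S. aureus ATCC 29213 and S. pneumoniae ATCC 49619 run in parallel as quality-control strains. Comparator susceptibility interpreted with CLSI breakpoints.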
# [20] = tested on: Enterococcus faecium; assay: Antibacterial activity against vancomycin- and teichoplanin-nonsusceptible Enterococcus faecium clinical isolate by broth microdilution method; method in brief: as §1
# [21] = tested on: Enterococcus faecium; assay: Antibacterial activity against vancomycin-resistant and teichoplanin-susceptible Enterococcus faecium clinical isolate by broth microdilution method; method in brief: as §1
# [22] = tested on: Streptococcus pyogenes; assay: Antibacterial activity against Streptococcus pyogenes clinical isolate by broth microdilution method; method in brief: as §2
# [23] = tested on: Streptococcus agalactiae; assay: Antibacterial activity against Streptococcus agalactiae clinical isolate by broth microdilution method; method in brief: as §2
# [24] = Antibacterial activity against Streptococcus sp. Group C clinical isolate by broth microdilution method; method in brief: as §2
# [25] = tested on: Streptococcus sp.; assay: Antibacterial activity against Streptococcus sp. Group F clinical isolate by broth microdilution method
# Method in brief: (§3)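 MIC by CLSI broth microdilution in frozen microtiter trays holding serial dilutions of each agent, prepared from standard laboratory powders. Comparator susceptibility interpreted with CLSI breakpoints.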
# [26] = Antibacterial activity against Streptococcus sp. Group G clinical isolate by broth microdilution method; method in brief: as §2
# [27] = tested on: Streptococcus equinus; assay: Antibacterial activity against Streptococcus bovis clinical isolate by broth microdilution method; method in brief: as §2
# [28] = tested on: Streptococcus constellatus; assay: Antibacterial activity against Streptococcus constellatus clinical isolate by broth microdilution method; method in brief: as §2
# [29] = tested on: Streptococcus intermedius; assay: Antibacterial activity against Streptococcus intermedius clinical isolate by broth microdilution method; method in brief: as §2
# [30] = tested on: Streptococcus mitis; assay: Antibacterial activity against Streptococcus mitis clinical isolate by broth microdilution method; method in brief: as §2
# [31] = tested on: Streptococcus oralis; assay: Antibacterial activity against Streptococcus oralis clinical isolate by broth microdilution method; method in brief: as §2
# [32] = tested on: Streptococcus sanguinis; assay: Antibacterial activity against Streptococcus sanguinis clinical isolate by broth microdilution method; method in brief: as §2
# [33] = tested on: Streptococcus sp.; assay: Antibacterial activity against Streptococcus sp. clinical isolate by broth microdilution method; method in brief: as §3
# [34] = tested on: Streptococcus pneumoniae; assay: Antibacterial activity against penicillin intermediate Streptococcus pneumoniae clinical isolate by broth microdilution method; method in brief: as §1
# [35] = tested on: Staphylococcus; assay: Antibacterial activity against daptomycin-nonsusceptible coagulase-negative Staphylococcus isolate 1285835 by broth microdilution method; method in brief: as §2
# [36] = tested on: Staphylococcus capitis; assay: Antibacterial activity against daptomycin-nonsusceptible Staphylococcus capitis isolate 1285355 by broth microdilution method; method in brief: as §2
# [37] = tested on: Staphylococcus aureus; assay: Antibacterial activity against vancomycin-intermediate methicillin-resistant Staphylococcus aureus NRS17 by broth microdilution method
# Method in brief: (§4)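 VISA and VRSA strains from the NARSA repository were tested separately from the surveillance isolates. MICs by CLSI broth microdilution in frozen trays with serial dilutions. Quality-control strains run in parallel. Susceptibility categories follow CLSI breakpoints, and methicillin resistance was assigned from the oxacillin MIC.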
# [38] = tested on: Staphylococcus aureus; assay: Antibacterial activity against vancomycin-, methicillin-resistant Staphylococcus aureus VRS3 by broth microdilution method; method in brief: as §4
smiles,measurement,setting,value
CN[C@H](CC(C)C)C(=O)N[C@H]1C(=O)N[C@@H](CC(N)=O)C(=O)N[C@H]2C(=O)N[C@H]3C(=O)N[C@H](C(=O)N[C@H](C(=O)O)c4cc(O)cc(O)c4-c4cc3ccc4O)[C@H](O)c3ccc(c(Cl)c3)Oc3cc2cc(c3O[C@@H]2O[C@H](CO)[C@@H](O)[C@H](O)[C@H]2O[C@H]2C[C@](C)(N)[C@H](O)[C@H](C)O2)Oc2ccc(cc2Cl)[C@H]1O [VANCOMYCIN],MIC50,[1],1 µg/mL
same,MIC90,[1],1 µg/mL
same,MIC50,[2],1 µg/mL
same,MIC90,[2],1 µg/mL
same,MIC50,[3],1 µg/mL
same,MIC90,[3],2 µg/mL
same,MIC50,[4],1 µg/mL
same,MIC90,[4],2 µg/mL
same,MIC50,[5],1 µg/mL
same,MIC90,[5],2 µg/mL
same,MIC50,[6],1 µg/mL
same,MIC90,[6],2 µg/mL
same,MIC50,[7],1 µg/mL
same,MIC90,[7],2 µg/mL
same,MIC50,[8],1 µg/mL
same,MIC90,[8],2 µg/mL
same,MIC50,[9],1 µg/mL
same,MIC90,[9],2 µg/mL
same,MIC50,[10],1 µg/mL
same,MIC90,[10],2 µg/mL
same,MIC50,[11],1 µg/mL
same,MIC90,[11],2 µg/mL
same,MIC50,[12],2 µg/mL
same,MIC90,[12],2 µg/mL
same,MIC50,[13],2 µg/mL
same,MIC90,[13],2 µg/mL
same,MIC50,[14],2 µg/mL
same,MIC90,[14],2 µg/mL
same,MIC50,[15],2 µg/mL
same,MIC90,[15],2 µg/mL
same,MIC50,[16],2 µg/mL
same,MIC90,[16],2 µg/mL
same,MIC50,[17],1 µg/mL
same,MIC90,[17],2 µg/mL
same,MIC,[18],32 µg/mL
same,MIC,[19],≤ 0.5 µg/mL
same,MIC50,[19],≤ 0.5 µg/mL
same,MIC90,[19],1 µg/mL
same,MIC50,[20],512 µg/mL
same,MIC90,[20],512 µg/mL
same,MIC50,[21],128 µg/mL
same,MIC90,[21],512 µg/mL
same,MIC,[22],0.25 µg/mL
same,MIC50,[22],0.25 µg/mL
same,MIC90,[22],0.5 µg/mL
same,MIC50,[23],0.5 µg/mL
same,MIC90,[23],0.5 µg/mL
same,MIC,[24],0.25 µg/mL
same,MIC50,[24],0.25 µg/mL
same,MIC90,[24],0.5 µg/mL
same,MIC,[25],0.25 µg/mL
same,MIC50,[25],0.25 µg/mL
same,MIC90,[25],0.5 µg/mL
same,MIC,[26],0.25 µg/mL
same,MIC50,[26],0.25 µg/mL
same,MIC90,[26],0.5 µg/mL
same,MIC50,[27],0.5 µg/mL
same,MIC90,[27],0.5 µg/mL
same,MIC50,[28],0.5 µg/mL
same,MIC90,[28],0.5 µg/mL
same,MIC50,[29],0.5 µg/mL
same,MIC90,[29],0.5 µg/mL
same,MIC50,[30],0.5 µg/mL
same,MIC90,[30],0.5 µg/mL
same,MIC50,[31],0.5 µg/mL
same,MIC90,[31],0.5 µg/mL
same,MIC50,[32],0.5 µg/mL
same,MIC90,[32],0.5 µg/mL
same,MIC50,[33],0.5 µg/mL
same,MIC90,[33],0.5 µg/mL
same,MIC,[34],0.25 µg/mL
same,MIC50,[34],0.25 µg/mL
same,MIC90,[34],0.5 µg/mL
same,MIC,[35],2 µg/mL
same,MIC,[36],2 µg/mL
same,MIC,[37],8 µg/mL
same,MIC,[38],> 32 µg/mL
